Assay results reported in paper PMC12486192 (Clinical Pharmacology in Drug Development, 2025).
Like-named read-outs stand apart in the source and are kept apart here.

What was measured:
[1] = Estimated first-pass metabolism in gut and liver; type: in vivo, human
[2] = Metabolite profiling and identification in plasma and feces; type: in vivo, human; settings: Part 1: oral 400 mg [14C]-imlunestrant solution
In short: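 Part 1 plasma was sampled predose and 0.5–264 h after the oral radiolabelled dose. It was extracted twice with acetonitrile (3 volumes), dried, and reconstituted in 10 mM ammonium formate pH 9.0:methanol (80:20). Separation was on a C18 column with 10 mM ammonium formate pH 9.0 / methanol, gradient 20% to 90% B. Fecal metabolites were identified if ≥1% of dose across time points.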

[3] = type: in vivo, human; settings: Part 1: single oral 400 mg [14C]-imlunestrant solution
In short: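 Healthy women received a single oral 400 mg radiolabelled test compound solution (100 µCi). Urine was collected −12–0, 0–6, 6–12 and 12–24 h, then in 24-h intervals. Feces were pooled 0–24 h, then in 24-h intervals. Collection continued until ≥90% of dose was recovered and ≤1%/day for 2 consecutive days, or Day 22. Vomitus was collected within 4 h. Radioactivity was counted by LSC and reported as % and cumulative % of dose.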

[4] = Safety and tolerability; type: in vivo, human
In short: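 AEs and SAEs were monitored to Day 59 (Part 1) or Day 46 (Part 2), with a follow-up call ~7 days after discharge. Part 2 gave two 200-mg oral tablets, then 4 h later a 45 µg (~1 µCi) radiolabelled IV infusion over 15 min. TEAEs were summarised by treatment, MedDRA v24.0 system organ class and preferred term. Severity (mild/moderate/severe) was graded by the investigator.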

[5] = oral 200‐1200 mg once daily, patients, EMBER; cited from earlier work
[6] = type: in vivo, human
[7] = similar to Biopharmaceutics Classification System Class 2 compounds; cited from earlier work
[8] = Biliary excretion in bile-cannulated rats; type: in vivo; settings: data not shown
[9] = type: in vivo; settings: female, human, plasma, po, 400 mg
[10] = molecular target: cytochrome P450 (CYP) 3A4 (Homo sapiens, UniProt P08684); assay: In vitro enzyme substrate studies, CYP3A4; type: in vitro ADME
[11] = tested on: P‐glycoprotein; settings: in vitro; cited from earlier work
[12] = tested on: uridine 5′ diphospho‐glucuronosyltransferases (UGTs; including UGT1A1, UGT1A8, UGT1A3, UGT1A9, and UGT1A10); assay: In vitro enzyme substrate studies, UGTs; type: in vitro ADME
[13] = cited from earlier work
[14] = Part 1: 400 mg [14C]-imlunestrant oral (N=8)
[15] = Part 2: 45 µg [14C]-imlunestrant (1 µCi) IV infusion
[16] = female, human, plasma, intravenous, 45 µg
[17] = female, human, plasma, iv, 45 µg
[18] = female, human, plasma, po, 400 mg

cytochrome P450 (CYP) 3A4, sequence (P08684 whole entry): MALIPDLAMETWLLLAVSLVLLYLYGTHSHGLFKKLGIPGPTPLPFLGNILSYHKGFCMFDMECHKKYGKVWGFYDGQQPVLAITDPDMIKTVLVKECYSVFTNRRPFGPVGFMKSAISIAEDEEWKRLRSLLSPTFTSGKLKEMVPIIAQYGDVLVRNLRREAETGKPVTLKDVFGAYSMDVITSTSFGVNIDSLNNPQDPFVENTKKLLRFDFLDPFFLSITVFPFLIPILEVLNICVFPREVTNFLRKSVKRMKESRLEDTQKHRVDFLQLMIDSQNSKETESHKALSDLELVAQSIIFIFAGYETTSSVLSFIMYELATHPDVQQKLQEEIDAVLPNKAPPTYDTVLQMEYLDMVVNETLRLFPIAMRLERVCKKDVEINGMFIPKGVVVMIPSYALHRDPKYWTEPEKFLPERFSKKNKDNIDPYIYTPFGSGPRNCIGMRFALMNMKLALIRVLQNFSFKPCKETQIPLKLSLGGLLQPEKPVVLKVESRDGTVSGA

Question: With Oc1ccc2c3c(cnc2c1)-c1ccc(C(F)(F)F)cc1O[C@@H]3c1ccc(OCCN2CC(CF)C2)cc1 [Imlunestrant] as the molecule, how does the “Fraction passing through the portal vein extracted by first‐pass metabolism in the liver” value [1] read?
Answer: The value was “Approximately 30%”.

Question: And the “Detectable in plasma up to” value [2]?
Answer: Its value is “up to 264 hours”.

Question: What about the “Radioactivity recovered in the feces in the first 192 hours” value [3] of the same molecule?
Answer: The value was “Over 90%”.

Question: What about the “Total radioactivity excreted via the feces” value ([3]; mean of 5 participants) of the same molecule?
Answer: Its value is 97.3%.

Question: And the “All TEAEs: % of participants with TEAEs” value [4, 14]?
Answer: Its value is 100%.

Question: And the “All TEAEs: number of participants with TEAEs” value [4, 14]?
Answer: The value was 8.

Question: What about the “All TEAEs: number of TEAEs” value ([4]; Part 2: 400 mg imlunestrant oral tablets + 45 µg [14C]-imlunestrant IV (N=8)) of the same molecule?
Answer: Its value is 5.

Question: And the Tolerability ([4]; single 400 mg oral solution or tablet/intravenous dose, fasted, healthy women)?
Answer: Its Tolerability is “well tolerated”.

Question: And the “Dose dependence of Cmax and AUC0‐∞” value [5]?
Answer: The value was “dose‐proportional increase”.

Question: And the “Geometric mean t1/2” value [5]?
Answer: The value was 25 to 30 h.

Question: What about the Median tmax [5] of the same molecule?
Answer: The Median tmax was “approximately 4 hours”.

Question: What about the “Time to Cmax of [14C]‐imlunestrant after start of intravenous infusion” value [6, 15] of the same molecule?
Answer: Its value is no more than 15 min.

Question: What about the “Time to Cmax of total radioactivity after start of intravenous infusion” value [6, 15] of the same molecule?
Answer: The value was no more than 15 min.

Question: What about the AUC [6, 16] of the same molecule?
Answer: Its AUC is 1.92 ng·h/mL.

Question: What about the Cmax [6, 16] of the same molecule?
Answer: Its Cmax is 0.585 ng/mL.

Question: What about the Tmax [6, 16] of the same molecule?
Answer: The Tmax was 0.25 h.

Question: And the half-life [6, 16]?
Answer: The half-life was 32.5 h.

Question: What about the Vd [6, 17] of the same molecule?
Answer: The Vd was 1020 L.

Question: And the clearance [6, 17]?
Answer: The clearance was 397 mL/min.

Question: What about the Cmax [6, 18] of the same molecule?
Answer: The Cmax was 38.7 ng/mL.

Question: What about the Tmax [6, 18] of the same molecule?
Answer: The Tmax was 4.37 h.

Question: What about the half-life [6, 18] of the same molecule?
Answer: Its half-life is 32.1 h.

Question: What about the Permeability [7] of the same molecule?
Answer: Its Permeability is “moderate to high”.

Question: What about the “Fraction of oral dose appearing as a glucuronide metabolite in bile” value [8] of the same molecule?
Answer: Its value is “substantial fraction”.

Question: And the Cmax [9]?
Answer: Its Cmax is 117 ng/mL.

Question: And the half-life [9]?
Answer: The half-life was 33.7 h.

Question: What about the “Substrate of CYP3A4” value [10] of the same molecule?
Answer: Its value is “substrate”.

Question: What about the “Substrate of the efflux transporter P‐glycoprotein” value [11] of the same molecule?
Answer: Its value is “in vitro substrate”.

Question: And the “Substrate of UGTs” value [12]?
Answer: Its value is “substrate”.

Question: Which Solubility [13] does the source give for C[C@]12CC[C@@H]3c4ccc(O)cc4C[C@@H](CCCCCCCCC[S+]([O-])CCCC(F)(F)C(F)(F)F)[C@H]3[C@@H]1CC[C@@H]2O (stereo partly drawn) [fulvestrant] here?
Answer: The Solubility was “poorly soluble”.
